Test results published in ChEMBL document CHEMBL1135657, “Novel dual inhibitors of AChE and MAO derived from hydroxy aminoindan and phenethylamine as potential treatment for Alzheimer's disease” (J Med Chem, 2002).

Assays:
Acetylcholinesterase [1] = target: T1, Acetylcholinesterase (Homo sapiens, UniProt P22303); assay: In vitro inhibitory concentration against purified Acetylcholinesterase of human erythrocytes; value ranges from 2.8-27.5
[2] = target: T2, Amine oxidase [flavin-containing] B (Rattus norvegicus, UniProt P19643); assay: In vitro inhibitory concentration against Monoamine oxidase B of rat brain homogenates; value ranges from 0.23-0.34; format: tissue-based
T2 sequence (P19643 whole entry): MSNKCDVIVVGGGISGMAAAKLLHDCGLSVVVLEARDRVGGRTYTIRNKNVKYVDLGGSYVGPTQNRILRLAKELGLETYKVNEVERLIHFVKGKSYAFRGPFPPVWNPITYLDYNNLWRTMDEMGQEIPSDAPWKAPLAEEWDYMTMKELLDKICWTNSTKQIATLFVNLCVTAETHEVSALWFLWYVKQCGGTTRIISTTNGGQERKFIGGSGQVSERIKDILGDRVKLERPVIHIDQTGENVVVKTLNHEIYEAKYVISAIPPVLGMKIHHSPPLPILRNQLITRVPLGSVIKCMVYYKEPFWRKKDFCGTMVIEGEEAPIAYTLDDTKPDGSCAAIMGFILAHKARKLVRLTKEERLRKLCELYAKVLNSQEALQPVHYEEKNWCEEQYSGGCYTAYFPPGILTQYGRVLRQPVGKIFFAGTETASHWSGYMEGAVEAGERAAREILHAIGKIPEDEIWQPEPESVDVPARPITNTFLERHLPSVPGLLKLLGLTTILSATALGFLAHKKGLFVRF

[3] = target: T3, Amine oxidase [flavin-containing] A (Rattus norvegicus, UniProt P21396); assay: In vitro inhibitory concentration against Monoamine oxidase A of rat brain homogenates; value ranges from 0.8-1.0; format: tissue-based
T3 sequence (P21396 whole entry): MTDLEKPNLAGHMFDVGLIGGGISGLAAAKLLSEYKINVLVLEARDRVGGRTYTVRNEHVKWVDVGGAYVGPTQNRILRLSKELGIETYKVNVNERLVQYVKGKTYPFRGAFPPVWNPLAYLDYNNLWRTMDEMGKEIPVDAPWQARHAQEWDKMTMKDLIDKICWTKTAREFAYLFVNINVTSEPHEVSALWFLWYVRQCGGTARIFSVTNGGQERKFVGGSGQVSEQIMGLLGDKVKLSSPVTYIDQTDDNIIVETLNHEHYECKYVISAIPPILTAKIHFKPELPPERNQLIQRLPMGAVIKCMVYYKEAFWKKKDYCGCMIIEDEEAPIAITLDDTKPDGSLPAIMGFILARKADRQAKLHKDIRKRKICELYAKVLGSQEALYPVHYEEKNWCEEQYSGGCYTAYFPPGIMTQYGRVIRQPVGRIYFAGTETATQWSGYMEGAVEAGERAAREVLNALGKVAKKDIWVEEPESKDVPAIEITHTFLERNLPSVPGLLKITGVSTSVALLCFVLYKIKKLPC

Acetylcholinesterase [4] = target: T1, Acetylcholinesterase; assay: In vitro inhibitory concentration against purified Acetylcholinesterase of human erythrocytes; value ranges from 4.6-25.8
Butyrylcholinesterase [5] = target: T4, Butyrylcholinesterase (Equus caballus, UniProt Q9N1N9); assay: In vitro inhibitory concentration against Butyrylcholinesterase of horse serum; value ranges from 0.20-0.36
T4 sequence (Q9N1N9 whole entry): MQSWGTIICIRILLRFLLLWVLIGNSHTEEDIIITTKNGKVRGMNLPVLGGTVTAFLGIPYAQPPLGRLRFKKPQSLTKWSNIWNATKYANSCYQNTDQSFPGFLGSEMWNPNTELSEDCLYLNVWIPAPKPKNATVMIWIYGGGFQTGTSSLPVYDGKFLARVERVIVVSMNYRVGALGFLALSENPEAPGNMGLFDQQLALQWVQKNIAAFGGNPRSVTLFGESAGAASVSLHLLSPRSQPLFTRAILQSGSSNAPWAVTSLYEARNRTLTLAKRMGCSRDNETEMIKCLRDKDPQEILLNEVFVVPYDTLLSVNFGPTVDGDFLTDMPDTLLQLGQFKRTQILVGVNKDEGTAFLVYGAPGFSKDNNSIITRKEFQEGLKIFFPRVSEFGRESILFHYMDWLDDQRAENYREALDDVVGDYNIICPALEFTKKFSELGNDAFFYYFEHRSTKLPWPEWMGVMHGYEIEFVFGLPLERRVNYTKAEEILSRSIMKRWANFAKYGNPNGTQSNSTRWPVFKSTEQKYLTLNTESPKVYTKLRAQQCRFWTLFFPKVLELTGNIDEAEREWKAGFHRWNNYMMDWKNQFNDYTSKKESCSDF
Outline: (§1)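 Ellman assay followed, with 200 µM butyrylthiocholine as substrate. Runs were in triplicate with four-point dose-response curves. IC50 and fiducial limits came from log concentration versus % inhibition.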

Acetylcholinesterase [6] = target: T1, Acetylcholinesterase; assay: In vitro inhibitory concentration against purified Acetylcholinesterase of human erythrocytes; value ranges from 0.32-0.98
Butyrylcholinesterase [7] = target: T4, Butyrylcholinesterase; assay: In vitro inhibitory concentration against Butyrylcholinesterase of horse serum; value ranges from 1.00-1.20; outline: as §1
[8] = target: T3, Amine oxidase [flavin-containing] A; assay: In vitro inhibitory concentration against Monoamine oxidase A of rat brain homogenates; value ranges from 6.3-7.7; format: tissue-based
[9] = target: T2, Amine oxidase [flavin-containing] B; assay: In vitro inhibitory concentration against Monoamine oxidase B of rat brain homogenates; value ranges from 4.8-6.9; format: tissue-based
[10] = target: T3, Amine oxidase [flavin-containing] A; assay: In vitro inhibitory concentration against Monoamine oxidase A of rat brain homogenates; value ranges from 0.28-0.34; format: tissue-based
Acetylcholinesterase [11] = target: T1, Acetylcholinesterase
Butyrylcholinesterase [12] = target: T4, Butyrylcholinesterase; assay: In vitro inhibitory concentration against Butyrylcholinesterase of horse serum; value ranges from 1.6-2.4; outline: as §1
[13] = target: T2, Amine oxidase [flavin-containing] B; assay: In vitro inhibitory concentration against Monoamine oxidase B of rat brain homogenates; value ranges from 0.19-0.44; format: tissue-based
Outline: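 Rat brain homogenate (in 0.3 M sucrose) as enzyme source; compounds diluted 10⁻²M to 10⁻⁹M in 0.05 M phosphate buffer with 0.15 μM clorgyline; preincubated 60 min at 37 °C, then 10 μM ¹⁴C-phenylethylamine added for 20 min more; stopped with citric acid; metabolites extracted into toluene/ethyl acetate, scintillation counted; activity as % of control, tranylcypromine blank.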

Acetylcholinesterase [14] = target: T1, Acetylcholinesterase; assay: In vitro inhibitory concentration against purified Acetylcholinesterase of human erythrocytes; value ranges from 31.2-202
Butyrylcholinesterase [15] = target: T4, Butyrylcholinesterase; assay: In vitro inhibitory concentration against Butyrylcholinesterase of horse serum; value ranges from 1.19-6.10; outline: as §1
Acetylcholinesterase [16] = target: T1, Acetylcholinesterase; remark: listed apart in the source
Butyrylcholinesterase [17] = target: T4, Butyrylcholinesterase; assay: In vitro inhibitory concentration against Butyrylcholinesterase of horse serum; value ranges from 29.6-110; outline: as §1
Acetylcholinesterase [18] = target: T1, Acetylcholinesterase; assay: In vitro inhibitory concentration against purified Acetylcholinesterase of human erythrocytes; value ranges from 33.2-96.7
Acetylcholinesterase [19] = target: T1, Acetylcholinesterase; assay: In vitro inhibitory concentration against purified Acetylcholinesterase of human erythrocytes; value ranges from 0.54-0.56
Butyrylcholinesterase [20] = target: T4, Butyrylcholinesterase
Acetylcholinesterase [21] = target: T1, Acetylcholinesterase; remark: listed apart in the source
Butyrylcholinesterase [22] = target: T4, Butyrylcholinesterase; remark: listed apart in the source
[23] = target: T3, Amine oxidase [flavin-containing] A; assay: In vitro inhibitory concentration against Monoamine oxidase A of rat brain homogenates; value ranges from 560-1000; format: tissue-based
[24] = target: T2, Amine oxidase [flavin-containing] B; assay: In vitro inhibitory concentration against Monoamine oxidase B of rat brain homogenates; value ranges from 200-1400; format: tissue-based
Acetylcholinesterase [25] = target: T1, Acetylcholinesterase; assay: In vitro inhibitory concentration against purified Acetylcholinesterase of human erythrocytes; value ranges from 6.4-45.9
Butyrylcholinesterase [26] = target: T4, Butyrylcholinesterase; assay: In vitro inhibitory concentration against Butyrylcholinesterase of horse serum; value ranges from 6.3-52.4; outline: as §1
[27] = target: T2, Amine oxidase [flavin-containing] B; assay: In vitro inhibitory concentration against Monoamine oxidase B of rat brain homogenates; value ranges from 360-470; format: tissue-based
[28] = target: T3, Amine oxidase [flavin-containing] A; assay: In vitro inhibitory concentration against Monoamine oxidase A of rat brain homogenates; value ranges from 170-340; format: tissue-based
Acetylcholinesterase [29] = target: T1, Acetylcholinesterase; assay: In vitro inhibitory concentration against purified Acetylcholinesterase of human erythrocytes; value ranges from 7.81-39.2
Butyrylcholinesterase [30] = target: T4, Butyrylcholinesterase; assay: In vitro inhibitory concentration against Butyrylcholinesterase of horse serum; value ranges from 5.02-12.2; outline: as §1
[31] = Bimolecular rate constant for carbamoylation of ACHE; format: ADME
Outline: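 Human erythrocyte AChE preincubated with inhibitor at 37 °C in 0.1 M phosphate buffer, pH 7.4, under Ellman conditions with 200 µM […]. Pseudo-first-order rate constants (k_obs) for progressive inhibition were obtained at 4-5 inhibitor concentrations. The apparent bimolecular carbamylation constant k_i was calculated from these.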

[32] = Pseudo-first order rate constant for carbamoylation of ACHE at 100 (uM) concentration; format: ADME
Outline: (§2)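 Human erythrocyte AChE, same Ellman conditions: 200 µM […], 60 min preincubation at 37 °C, 0.1 M phosphate pH 7.4. Progressive inhibition followed at 4-5 inhibitor concentrations. Pseudo-first-order k_obs (min⁻¹) derived per concentration; apparent bimolecular carbamylation constant k_i calculated from these.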

[33] = Pseudo-first order rate constant for carbamoylation of ACHE at 300 (uM) concentration; format: ADME; outline: as §2
[34] = Pseudo-first order rate constant for carbamoylation of ACHE at 400 (uM) concentration; format: ADME
Outline: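 Pseudo-first-order rate constants kobs measured at 4-5 inhibitor concentrations following Bar-On et al. Apparent bimolecular carbamylation constant ki calculated from these.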

[35] = Pseudo-first order rate constant for carbamoylation of ACHE at 50 (uM) concentration; format: ADME; outline: as §2
Acetylcholinesterase [36] = target: T1, Acetylcholinesterase; assay: In vitro inhibitory concentration against purified Acetylcholinesterase of human erythrocytes; value ranges from 42.5-45.9
[37] = target: T2, Amine oxidase [flavin-containing] B; assay: In vitro inhibitory concentration against Monoamine oxidase B of rat brain homogenates; value ranges from 18-59; format: tissue-based
[38] = target: T3, Amine oxidase [flavin-containing] A; assay: In vitro inhibitory concentration against Monoamine oxidase A of rat brain homogenates; value ranges from 315-465; format: tissue-based

T1 sequence (P22303 whole entry): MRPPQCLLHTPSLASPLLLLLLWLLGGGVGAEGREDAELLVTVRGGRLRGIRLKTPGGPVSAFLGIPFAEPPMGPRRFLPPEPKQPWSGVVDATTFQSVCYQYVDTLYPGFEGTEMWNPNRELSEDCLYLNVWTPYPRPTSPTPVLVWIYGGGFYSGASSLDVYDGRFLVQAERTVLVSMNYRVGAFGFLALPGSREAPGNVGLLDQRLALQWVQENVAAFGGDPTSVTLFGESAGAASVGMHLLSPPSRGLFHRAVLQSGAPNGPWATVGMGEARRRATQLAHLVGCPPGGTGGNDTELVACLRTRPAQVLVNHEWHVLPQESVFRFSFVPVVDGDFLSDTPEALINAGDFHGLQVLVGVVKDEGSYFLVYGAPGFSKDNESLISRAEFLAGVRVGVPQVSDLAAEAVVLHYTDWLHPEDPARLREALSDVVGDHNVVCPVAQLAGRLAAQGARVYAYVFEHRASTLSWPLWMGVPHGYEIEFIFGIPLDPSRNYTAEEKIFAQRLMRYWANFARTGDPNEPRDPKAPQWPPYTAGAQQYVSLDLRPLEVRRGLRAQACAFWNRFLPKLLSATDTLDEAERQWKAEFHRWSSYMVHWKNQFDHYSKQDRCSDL

## C#CCN(C)[C@@H](C)Cc1cccc(OC(=O)N(C)C2CCCCC2)c1
Acetylcholinesterase [1]
  IC50: 6.3 µM
[2]
  IC50: 0.28 µM
[3]
  IC50: 1.1 µM

## C#CCN[C@H]1CCc2ccc(OC(=O)N(C)CCCC)cc21
Acetylcholinesterase [4]
  IC50: 9.3 µM

## C#CC(C)NCCc1cccc(OC(=O)N(C)CC)c1 (stereo not drawn)
Butyrylcholinesterase [5]
  IC50: 0.24 µM

## C#CCNC(C)Cc1cccc(OC(=O)N(C)C)c1 (stereo not drawn)
Acetylcholinesterase [6]
  IC50: 0.54 µM
Butyrylcholinesterase [7]
  IC50: 1.09 µM
[8]
  IC50: 6.9 µM
[9]
  IC50: 5.7 µM

## C#CCN[C@@H]1CCc2ccc(O)cc21
[10]
  IC50: 0.3 µM

## C#CCNCCc1cccc(OC(=O)N(C)CCC)c1
Acetylcholinesterase [11]
  IC50: 15.4 µM
Butyrylcholinesterase [12]
  IC50: 1.9 µM
[13]
  IC50: 0.29 µM

## C#CCNC1CCc2ccc(OC(=O)N(CC)CCCC)cc21 (stereo not drawn)
Acetylcholinesterase [14]
  IC50: 72.4 µM
Butyrylcholinesterase [15]
  IC50: 3.03 µM

## C#CCNC1CCc2ccc(OC(=O)N(C)CCCC)cc21 (stereo not drawn)
Acetylcholinesterase [16]
  IC50: 11.3 µM
Butyrylcholinesterase [17]
  IC50: 53.7 µM

## C#CCNC1CCc2cccc(OC(=O)N(C)CCC)c21 (stereo not drawn)
Acetylcholinesterase [18]
  IC50: 45.8 µM

## C#CCNC1CCc2ccc(OC(=O)N(C)c3ccccc3)cc21 (stereo not drawn)
Acetylcholinesterase [19]
  IC50: 0.55 µM
Butyrylcholinesterase [20]
  IC50: 16.6 µM

## C#CCNC1CCc2c(Cl)cc(OC(=O)N(C)CC)cc21 (stereo not drawn)
Acetylcholinesterase [21]
  IC50: 25.5 µM

## C#CCNC1CCc2ccc(OC(=O)N(C)C)cc21 (stereo not drawn)
Butyrylcholinesterase [22]
  IC50: 2.07 µM
[23]
  IC50: 750 µM
[24]
  IC50: 530 µM

## C#CCNC1CCc2ccc(OC(=O)N(C)CCC)cc21 (stereo not drawn)
Acetylcholinesterase [25]
  IC50: 14.6 µM
Butyrylcholinesterase [26]
  IC50: 14.8 µM
[27]
  IC50: 410 µM
[28]
  IC50: 240 µM

## C#CCNC1CCc2ccc(OC(=O)N(C)CCCCCC)cc21 (stereo not drawn)
Acetylcholinesterase [29]
  IC50: 15.7 µM
Butyrylcholinesterase [30]
  IC50: 7.5 µM

## C#CCNC1CCc2c(Cl)cc(OC(=O)N(C)CCC)cc21.Cl (stereo not drawn)
[31]
  Bimolecular carbamoylation rate constant (ki): 0.983 M⁻¹ s⁻¹
[32]
  K obs: 22 min⁻¹
[33]
  K obs: 34 min⁻¹
[34]
  K obs: 38 min⁻¹
[35]
  K obs: 17 min⁻¹
Acetylcholinesterase [36]
  IC50: 43.9 µM
[37]
  IC50: 32 µM
[38]
  IC50: 375 µM
